The results in this text go back to ChEMBL document CHEMBL1152300, “Ligand specificity of constitutive androstane receptor as probed by induced-fit docking and mutagenesis” (J Med Chem, 2008).

The target of series [1] is Nuclear receptor subfamily 1 group I member 3 (Mus musculus, UniProt O35627, N175A). Description: Decrease in mouse CAR N175A mutant activation expressed in HEK293 cells at 10 uM by mammalian one-hybrid assay. It is filed as cell-based. The settings on record: read-out: Activity. Summed up: (§1)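 GAL4-DBD fused to mouse CAR LBD (residues 118-358), wild-type or point mutant, cotransfected with UASx4-tk-luc reporter and pCMVβ into HEK293 cells. Cells were exposed to final 1 µM, 2 µM or 10 µM test chemical, or 0.1% v/v DMSO, for 24 h after transfection. Luciferase was normalized to β-galactosidase and set against empty GAL4 vector (=1.0). Mean ± standard deviation, three independent experiments.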

For series [2], the target named is T1, Nuclear receptor subfamily 1 group I member 3 (Mus musculus, UniProt O35627, F171L). Description: Decrease in nuclear co-repressor receptor binding to mouse CAR F171L mutant […] at 10 uM by yeast two-hybrid assay. Details: scale not given: the % may be the effect or the level left; call rule not given here. Format: cell-based. In outline:
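Yeast expressing wild-type or mutant mouse CAR LBD plus NCoR, selected on SD plates lacking leucine and tryptophan. Pooled colonies treated with DMSO or compound for 3.5 h. β-Galactosidase activity normalized to cell density. Reference is 10 µM androstenol (=100). Mean ± SD of two independent determinations, each in triplicate.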

Series [3] concerns the target T1, Nuclear receptor subfamily 1 group I member 3. Description: Enhancement of steroid receptor coactivator 1 binding to mouse CAR F171L mutant […] at 10 uM by yeast two-hybrid assay. It is filed as cell-based. In outline: (§2)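 Yeast two-hybrid assay. Yeast co-expressing wild-type or mutant mouse CAR LBD and the SRC-1 partner were selected on SD plates lacking leucine and tryptophan. Random colonies were pooled and amplified, then treated with DMSO or test chemical for 3.5 h. β-galactosidase activity was normalized to cell density and set relative to wild-type mCAR + SRC-1 with DMSO (=100). Mean ± standard deviation of two determinations, each in triplicate.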

Series [4] has as its target T2, Nuclear receptor subfamily 1 group I member 3 (Mus musculus, UniProt O35627, L212A). Description: Enhancement of steroid receptor co-activator 1 binding to mouse CAR L212A mutant […] at 10 uM by yeast two-hybrid assay. It is filed as cell-based.
The target of series [5] is T3, Nuclear receptor subfamily 1 group I member 3 (Mus musculus, UniProt O35627).
T3 sequence (O35627 whole entry): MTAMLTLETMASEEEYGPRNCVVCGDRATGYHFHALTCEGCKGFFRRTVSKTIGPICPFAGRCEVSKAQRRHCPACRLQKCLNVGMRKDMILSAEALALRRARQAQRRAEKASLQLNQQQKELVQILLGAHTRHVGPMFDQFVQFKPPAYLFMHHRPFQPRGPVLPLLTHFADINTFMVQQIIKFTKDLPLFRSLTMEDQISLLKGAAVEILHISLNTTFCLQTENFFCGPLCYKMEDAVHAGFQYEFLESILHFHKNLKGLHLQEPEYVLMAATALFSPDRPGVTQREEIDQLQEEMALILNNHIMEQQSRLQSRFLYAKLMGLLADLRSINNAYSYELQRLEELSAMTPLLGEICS
Description: Activation of mouse CAR. Summed up:
as §1

Series [6] deals with T4, mouse CAR (NR1I3), wild type (Mus musculus, UniProt O35627).
T4 sequence (O35627 whole entry): T3 sequence (O35627 whole entry)
Description: Activation of wild type mouse CAR expressed in HEK293 cells at 1 uM by mammalian one-hybrid assay. It is filed as cell-based. The note with it: HEK293 cells expressing wild type mouse CAR, read-out: FC. In outline:
(§3)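 GAL4 DBD fused to mouse CAR LBD (residues 118-358), wild type or point mutant, cotransfected with UASx4-tk-luc reporter and pCMVβ into HEK293 cells. Cells cultured with DMSO (0.1% v/v) or compound (final 1, 2 or 10 µM). Lysed 24 h post-transfection. Luciferase normalized to β-galactosidase, expressed relative to empty GAL4 vector (=1.0). Mean ± SD, three independent experiments.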

Series [7] deals with T4, mouse CAR (NR1I3), wild type. Description: Activation of wild type mouse CAR expressed in HEK293 cells at 10 uM by mammalian one-hybrid assay. It is filed as cell-based. The note with it: HEK293 cells expressing wild type mouse CAR, read-out: FC. In outline: as §3
In series [8] the target is T3, Nuclear receptor subfamily 1 group I member 3. Description: Enhancement of steroid receptor coactivator 1 binding to wild type mouse CAR expressed in HEK293 cells at 2 uM by yeast two-hybrid assay. The settings on record: hek293, 2 µM.
Series [9] has as its target Nuclear receptor subfamily 1 group I member 3 (Mus musculus, UniProt O35627, H213A). The note with it: HEK293, mouse, read-out: Activity.
The target in series [10] is Nuclear receptor subfamily 1 group I member 3 (Mus musculus, UniProt O35627, S251L). The settings on record: HEK293, mouse, read-out: Activity.
Series [11] concerns the target Nuclear receptor subfamily 1 group I member 3 (Mus musculus, UniProt O35627, T350A). The settings on record: HEK293, mouse, read-out: Activity.
For series [12], the target named is Nuclear receptor subfamily 1 group I member 3 (Mus musculus, UniProt O35627, T350M). The settings on record: HEK293, mouse, read-out: Activity.
For series [13], the target named is T5, Nuclear receptor subfamily 1 group I member 3 (Mus musculus, UniProt O35627, Y336A). The settings on record: HEK293, mouse, read-out: Activity.
The target in series [14] is T3, Nuclear receptor subfamily 1 group I member 3. Description: Activation of wild type mouse CAR expressed in HEK293 cells at 10 uM by mammalian one-hybrid transactivation assay. The settings on record: hek293, 10 µM.
Series [15] has as its target Nuclear receptor subfamily 1 group I member 3 (Mus musculus, UniProt O35627, F171A). Description: Enhancement of nuclear co-repressor receptor binding to mouse CAR F171A mutant […] at 10 uM by yeast two-hybrid assay. Format: cell-based. In outline:
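Yeast two-hybrid assay. Yeast co-expressing wild-type or mutant mouse CAR LBD and the NCoR partner were selected on SD plates lacking leucine and tryptophan. Pooled, amplified colonies were treated with DMSO or test chemical for 3.5 h. β-galactosidase activity was normalized to cell density and referenced to the 10 µM androstenol interaction (=100). Mean ± standard deviation of two determinations, each in triplicate.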

Series [16] deals with T2, Nuclear receptor subfamily 1 group I member 3. Description: Effect on steroid receptor co-activator 1 binding to mouse CAR L212A mutant […] at 10 uM by yeast two-hybrid assay. It is filed as cell-based. The settings on record: read-out: Activity. Summed up: as §2
The target of series [17] is T5, Nuclear receptor subfamily 1 group I member 3. Description: Decrease in steroid receptor coactivator 1 binding to mouse CAR Y336A mutant […] at 10 uM by yeast two-hybrid assay. The settings on record: read-out: Activity. It is filed as cell-based. In outline:
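Yeast expressing wild-type or mutant mouse CAR LBD plus SRC-1, selected on SD plates lacking leucine and tryptophan. Pooled colonies treated with DMSO or compound for 3.5 h. β-Galactosidase activity normalized to cell density. Reference is wild-type CAR + SRC-1 with DMSO (=100). Mean ± SD of two independent determinations, each in triplicate.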

The target of series [18] is T1, Nuclear receptor subfamily 1 group I member 3. The settings on record: HEK293, mouse.
Series [19] shares this target. Description: Decrease in mouse CAR F171L mutant activation expressed in HEK293 cells at 10 uM by mammalian one-hybrid assay. The note with it: read-out: Activity. It is filed as cell-based. In outline: as §3
The target in series [20] is T3, Nuclear receptor subfamily 1 group I member 3. Description: Activation of wild type mouse CAR expressed in HEK293 cells at 2 uM by mammalian one-hybrid assay. It is filed as cell-based. The settings on record: hek293, 2 µM. In outline:
as §1

A value given as a limit tells only on which side of the number the result lay.

T1 sequence (O35627 whole entry F171L, the tested form may be a part): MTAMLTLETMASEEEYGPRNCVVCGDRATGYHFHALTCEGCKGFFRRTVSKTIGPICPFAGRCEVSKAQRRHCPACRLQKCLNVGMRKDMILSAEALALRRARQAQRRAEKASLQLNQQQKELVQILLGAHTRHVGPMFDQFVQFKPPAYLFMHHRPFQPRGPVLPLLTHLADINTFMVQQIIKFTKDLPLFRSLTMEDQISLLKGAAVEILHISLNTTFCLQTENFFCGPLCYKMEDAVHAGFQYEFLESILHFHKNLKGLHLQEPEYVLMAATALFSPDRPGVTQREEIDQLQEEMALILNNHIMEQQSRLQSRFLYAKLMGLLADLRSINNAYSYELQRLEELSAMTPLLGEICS
T2 sequence (O35627 whole entry L212A): as the sequence (O35627 whole entry F171L, the tested form may be a part) above, with L171F, L212A counted along it
T5 sequence (O35627 whole entry Y336A): as the sequence (O35627 whole entry F171L, the tested form may be a part) above, with L171F, Y336A counted along it
Nuclear receptor subfamily 1 group I member 3 (Mus musculus, UniProt O35627, S251L), sequence (O35627 whole entry S251L): as the sequence (O35627 whole entry F171L, the tested form may be a part) above, with L171F, S251L counted along it
Nuclear receptor subfamily 1 group I member 3 (Mus musculus, UniProt O35627, N175A), sequence (O35627 whole entry N175A, the tested form may be a part): as the sequence (O35627 whole entry F171L, the tested form may be a part) above, with L171F, N175A counted along it
Nuclear receptor subfamily 1 group I member 3 (Mus musculus, UniProt O35627, H213A), sequence (O35627 whole entry H213A): as the sequence (O35627 whole entry F171L, the tested form may be a part) above, with L171F, H213A counted along it
Nuclear receptor subfamily 1 group I member 3 (Mus musculus, UniProt O35627, F171A), sequence (O35627 whole entry F171A, the tested form may be a part): as the sequence (O35627 whole entry F171L, the tested form may be a part) above, with L171A counted along it
Nuclear receptor subfamily 1 group I member 3 (Mus musculus, UniProt O35627, T350A), sequence (O35627 whole entry T350A): as the sequence (O35627 whole entry F171L, the tested form may be a part) above, with L171F, T350A counted along it
Nuclear receptor subfamily 1 group I member 3 (Mus musculus, UniProt O35627, T350M), sequence (O35627 whole entry T350M): as the sequence (O35627 whole entry F171L, the tested form may be a part) above, with L171F, T350M counted along it

With `COc1ccccc1CC(CC(=O)Cc1ccccc1)OC` (stereo unspecified), the inhibition at 10 µM is 50% in series [1]; 50% in series [9]; below 50% in series [10]; 50% in series [11]; below 50% in series [12]; at least 50% in [13]. In addition, the Activity result was “>= 50%” in [2], above 50% in [3], above 150% in [4] and “Active” in series [5]. For the same molecule, the fold induction at 1 µM in series [6] was 2. Also, the fold induction at 10 µM in series [7] was found to be 2. Further, the FC in [8] was determined as 2.5. Also, in [14], the “fold change (FC)” value is listed as 2.

For `COc1ccc(C(=O)CCCc2ccccc2)cc1`, the inhibition at 10 µM in [1] is below 50%; in series [17], at least 50%; in series [9], 50%; in [12], 50%; in [13] it was at least 50%. Moreover, the Activity entry in [15] is reported as “>= 50%”; in series [5] it was “Active”. The activity at 10 µM in [16] and in series [18] was below 50% each time. In series [8], the FC is reported as 2.5. The “fold change (FC)” value in series [14] turned out to be 1.4.

Take `COc1ccc(C(c2ccc(OC)cc2)C(Cl)(Cl)Cl)cc1` [METHOXYCHLOR]: the inhibition at 10 µM in [19] is below 50%; in series [17] it was at least 50%; in [10], below 50%; in series [11], 50%; in [13], at least 50%. The Activity entry is “>= 50%” in series [15], “>= 50%” in series [3], “>= 50%” in [4] and 40% in series [20]. Besides, in [8], the FC came to 2.5. Further, the “fold change (FC)” value in [14] was determined as 1.4.

Take `C[C@]12CC[C@@H](O)C[C@@H]1CC[C@@H]1[C@@H]2CC[C@]2(C)C=CC[C@@H]12` [ANDROSTENOL]: the results for the inhibition at 10 µM in series [19] and in [13] were below 50% and at least 50%, respectively. The Activity entry in [2] was “>= 50%”. Further, the activity at 10 µM in series [16] and in series [18] was below 50% each time.

For `Clc1ccccc1C(c1ccccc1)(c1ccccc1)n1ccnc1` [CLOTRIMAZOLE], the Activity in series [20] came out at 40%. Also, the FC in [8] came out at 2.5.

As to `Clc1cnc(Oc2ccc(Oc3ncc(Cl)cc3Cl)cc2)c(Cl)c1`, the fold induction at 1 µM in [6] is 2. In addition, the fold induction at 10 µM in series [7] was 2. The FC in series [8] turned out to be 2.5.
